# According to the M2OR odorant receptor database:
# Assays:
# Conditions in all cases: stereoisomer not certain
# OR1G1 (Homo sapiens) = molecular target: T1, OR1G1 (Homo sapiens) (UniProt P47890)
# T1 sequence (whole entry): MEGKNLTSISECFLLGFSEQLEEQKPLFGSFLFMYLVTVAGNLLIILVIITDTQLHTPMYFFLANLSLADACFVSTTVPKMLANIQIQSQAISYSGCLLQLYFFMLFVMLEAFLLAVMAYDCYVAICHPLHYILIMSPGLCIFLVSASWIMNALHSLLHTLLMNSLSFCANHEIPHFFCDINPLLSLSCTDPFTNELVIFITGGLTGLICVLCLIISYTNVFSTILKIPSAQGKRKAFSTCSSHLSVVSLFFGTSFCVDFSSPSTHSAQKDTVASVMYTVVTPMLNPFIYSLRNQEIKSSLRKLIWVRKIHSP
# Method in brief: (§1)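 Assay methods differ from source to source, frequently being transient luciferase assays in mammalian cell lines. For each receptor–molecule pair, the label responsive (active) applies when the original authors judged the measured signal statistically different from baseline, and non-responsive (inactive) applies otherwise.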
# OR1E3 (Homo sapiens) = OR1E3 (Homo sapiens) (UniProt Q8WZA6)
# Method in brief: as §1
# OR1F1 (Homo sapiens) = OR1F1 (Homo sapiens) (UniProt O43749)
# Method in brief: as §1
# OR1F12P (Homo sapiens) = OR1F12P (Homo sapiens) (UniProt Q8NHA8)
# Method in brief: as §1
# OR1I1 (Homo sapiens) = OR1I1 (Homo sapiens) (UniProt O60431)
# Method in brief: as §1
# OR1J1 (Homo sapiens) = OR1J1 (Homo sapiens) (UniProt Q8NGS3)
# Method in brief: as §1
# OR1K1 (Homo sapiens) = OR1K1 (Homo sapiens) (UniProt Q8NGR3)
# Method in brief: as §1
# OR1F1 = tested on: OR1F1
# Method in brief: as §1
# OR1J2 (Homo sapiens) = OR1J2 (Homo sapiens) (UniProt Q8NGS2)
# Method in brief: as §1
# OR1J4 (Homo sapiens) = OR1J4 (Homo sapiens) (UniProt Q8NGS1)
# Method in brief: as §1
# Sequence of OR1J1 (Homo sapiens) (Q8NGS3 whole entry): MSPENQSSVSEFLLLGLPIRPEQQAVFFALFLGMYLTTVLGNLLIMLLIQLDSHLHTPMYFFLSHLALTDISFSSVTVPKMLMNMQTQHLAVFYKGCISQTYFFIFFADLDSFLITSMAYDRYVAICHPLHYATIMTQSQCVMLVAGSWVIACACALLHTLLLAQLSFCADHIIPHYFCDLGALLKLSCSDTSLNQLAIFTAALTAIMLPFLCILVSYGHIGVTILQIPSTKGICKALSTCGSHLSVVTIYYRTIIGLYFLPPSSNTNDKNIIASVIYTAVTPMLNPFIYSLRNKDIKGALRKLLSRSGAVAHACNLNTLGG
# Sequence of OR1I1 (Homo sapiens) (O60431 whole entry): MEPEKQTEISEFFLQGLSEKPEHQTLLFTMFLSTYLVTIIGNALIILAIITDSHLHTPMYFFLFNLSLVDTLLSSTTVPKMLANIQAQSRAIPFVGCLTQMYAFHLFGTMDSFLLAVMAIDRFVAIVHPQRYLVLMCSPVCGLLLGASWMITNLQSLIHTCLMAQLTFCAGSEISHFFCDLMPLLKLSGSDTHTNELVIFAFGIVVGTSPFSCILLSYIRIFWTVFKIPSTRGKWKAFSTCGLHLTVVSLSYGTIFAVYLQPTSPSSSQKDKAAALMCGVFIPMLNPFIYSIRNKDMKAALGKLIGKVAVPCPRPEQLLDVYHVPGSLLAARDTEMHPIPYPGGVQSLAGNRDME
# Sequence of OR1F12P (Homo sapiens) (Q8NHA8 whole entry): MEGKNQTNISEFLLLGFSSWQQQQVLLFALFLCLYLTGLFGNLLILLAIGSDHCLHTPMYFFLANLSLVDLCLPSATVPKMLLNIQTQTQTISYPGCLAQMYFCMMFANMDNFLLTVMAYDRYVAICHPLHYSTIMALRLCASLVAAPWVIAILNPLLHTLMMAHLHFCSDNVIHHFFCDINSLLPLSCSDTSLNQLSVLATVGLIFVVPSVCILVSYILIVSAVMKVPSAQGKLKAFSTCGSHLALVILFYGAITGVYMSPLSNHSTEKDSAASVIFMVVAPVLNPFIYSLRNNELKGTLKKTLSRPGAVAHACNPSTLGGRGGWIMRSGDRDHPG
# Sequence of OR1K1 (Homo sapiens) (Q8NGR3 whole entry): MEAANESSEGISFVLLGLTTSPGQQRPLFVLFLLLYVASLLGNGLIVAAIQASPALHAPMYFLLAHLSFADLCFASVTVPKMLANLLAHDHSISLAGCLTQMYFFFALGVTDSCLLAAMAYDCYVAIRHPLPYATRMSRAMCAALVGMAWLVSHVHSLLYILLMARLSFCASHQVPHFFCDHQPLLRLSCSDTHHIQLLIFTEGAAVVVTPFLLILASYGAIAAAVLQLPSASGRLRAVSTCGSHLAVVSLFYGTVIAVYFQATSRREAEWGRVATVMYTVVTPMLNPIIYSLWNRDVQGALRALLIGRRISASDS
# Sequence of OR1F1 (Homo sapiens) (O43749 whole entry): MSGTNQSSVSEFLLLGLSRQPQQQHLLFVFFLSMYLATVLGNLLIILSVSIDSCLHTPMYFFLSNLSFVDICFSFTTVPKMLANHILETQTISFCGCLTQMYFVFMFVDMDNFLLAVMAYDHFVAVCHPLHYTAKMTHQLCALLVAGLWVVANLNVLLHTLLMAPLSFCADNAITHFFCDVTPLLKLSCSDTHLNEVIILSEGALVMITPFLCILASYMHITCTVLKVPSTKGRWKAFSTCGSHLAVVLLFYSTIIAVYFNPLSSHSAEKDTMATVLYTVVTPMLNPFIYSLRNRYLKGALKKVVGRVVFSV
# Sequence of OR1J4 (Homo sapiens) (Q8NGS1 whole entry): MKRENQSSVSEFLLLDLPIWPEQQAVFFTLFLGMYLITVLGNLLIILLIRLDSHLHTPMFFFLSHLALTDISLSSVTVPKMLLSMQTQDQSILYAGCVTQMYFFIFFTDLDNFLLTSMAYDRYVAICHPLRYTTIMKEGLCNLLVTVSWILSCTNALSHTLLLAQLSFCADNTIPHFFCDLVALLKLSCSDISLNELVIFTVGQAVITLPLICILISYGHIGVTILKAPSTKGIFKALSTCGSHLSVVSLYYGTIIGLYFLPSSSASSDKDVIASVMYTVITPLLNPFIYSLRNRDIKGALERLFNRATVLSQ
# Sequence of OR1E3 (Homo sapiens) (Q8WZA6 whole entry): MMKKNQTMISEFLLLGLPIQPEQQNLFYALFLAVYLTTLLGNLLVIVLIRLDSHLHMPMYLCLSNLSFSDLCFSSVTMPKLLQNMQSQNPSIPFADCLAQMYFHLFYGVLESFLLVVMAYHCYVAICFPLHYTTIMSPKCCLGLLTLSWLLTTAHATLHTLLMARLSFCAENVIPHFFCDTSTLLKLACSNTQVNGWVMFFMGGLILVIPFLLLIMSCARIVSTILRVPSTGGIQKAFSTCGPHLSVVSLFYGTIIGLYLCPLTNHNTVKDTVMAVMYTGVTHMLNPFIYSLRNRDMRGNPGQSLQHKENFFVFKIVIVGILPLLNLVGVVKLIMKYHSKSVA
# Sequence of OR1J2 (Homo sapiens) (Q8NGS2 whole entry): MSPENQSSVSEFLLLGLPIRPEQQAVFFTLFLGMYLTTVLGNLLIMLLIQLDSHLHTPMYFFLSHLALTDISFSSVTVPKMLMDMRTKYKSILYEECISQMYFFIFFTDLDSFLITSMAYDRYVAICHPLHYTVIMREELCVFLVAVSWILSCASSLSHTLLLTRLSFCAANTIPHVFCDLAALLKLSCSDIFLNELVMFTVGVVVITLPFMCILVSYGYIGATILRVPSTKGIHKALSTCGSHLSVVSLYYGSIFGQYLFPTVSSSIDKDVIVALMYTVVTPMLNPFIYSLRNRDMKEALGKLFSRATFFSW
# Sequence of OR1F1 (as listed by the source): as the sequence (O43749 whole entry) above, with F75S counted along it
structure (smiles),measurement,setting,value
C=CCc1ccc(OC)cc1,odorant receptor agonist call,OR1G1 (Homo sapiens),inactive
C=CCc1ccc2c(c1)OCO2,odorant receptor agonist call,OR1G1 (Homo sapiens),active
Cc1c([N+](=O)[O-])c(C)c([N+](=O)[O-])c(C(C)(C)C)c1[N+](=O)[O-],odorant receptor agonist call,OR1E3 (Homo sapiens),inactive
same,odorant receptor agonist call,OR1F1 (Homo sapiens),inactive
same,odorant receptor agonist call,OR1F12P (Homo sapiens),inactive
same,odorant receptor agonist call,OR1G1 (Homo sapiens),inactive
same,odorant receptor agonist call,OR1I1 (Homo sapiens),inactive
same,odorant receptor agonist call,OR1J1 (Homo sapiens),inactive
same,odorant receptor agonist call,OR1K1 (Homo sapiens),inactive
C=CCOC(=O)Cc1ccccc1,odorant receptor agonist call,OR1F1 (Homo sapiens),inactive
same,odorant receptor agonist call,OR1F12P (Homo sapiens),inactive
same,odorant receptor agonist call,OR1F1,inactive
same,odorant receptor agonist call,OR1G1 (Homo sapiens),inactive
same,odorant receptor agonist call,OR1I1 (Homo sapiens),inactive
same,odorant receptor agonist call,OR1J1 (Homo sapiens),inactive
same,odorant receptor agonist call,OR1J2 (Homo sapiens),inactive
same,odorant receptor agonist call,OR1J4 (Homo sapiens),inactive
same,odorant receptor agonist call,OR1K1 (Homo sapiens),inactive
COc1ccc(C=O)cc1,odorant receptor agonist call,OR1G1 (Homo sapiens),inactive
CC(=O)CCc1ccc2c(c1)OCO2,odorant receptor agonist call,OR1G1 (Homo sapiens),active
CC(C=O)Cc1ccc2c(c1)OCO2 (stereo not drawn),odorant receptor agonist call,OR1G1 (Homo sapiens),inactive
O=Cc1ccccc1,odorant receptor agonist call,OR1G1 (Homo sapiens),active
c1ccncc1,odorant receptor agonist call,OR1G1 (Homo sapiens),active
